ANO1 block – inhibitors of mouse TMEM16A calcium-activated chloride channel | 310,000 compounds, 1.2% hits | Q8BHY3 | HEK293 TMEM16A/YFP iodide influx fluorescence, ionomycin | normalized B-score (activity score, 25-100; higher = stronger inhibition) at 10 µM | AID 588511;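 active = ratio plate-corrected score three or more library SD toward inhibition, starting fluorescence score within five deviations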;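 note: score derived from kinetic fluorescence span divided by baseline fluorescence per well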
Target sequence (Q8BHY3 whole entry, looked up): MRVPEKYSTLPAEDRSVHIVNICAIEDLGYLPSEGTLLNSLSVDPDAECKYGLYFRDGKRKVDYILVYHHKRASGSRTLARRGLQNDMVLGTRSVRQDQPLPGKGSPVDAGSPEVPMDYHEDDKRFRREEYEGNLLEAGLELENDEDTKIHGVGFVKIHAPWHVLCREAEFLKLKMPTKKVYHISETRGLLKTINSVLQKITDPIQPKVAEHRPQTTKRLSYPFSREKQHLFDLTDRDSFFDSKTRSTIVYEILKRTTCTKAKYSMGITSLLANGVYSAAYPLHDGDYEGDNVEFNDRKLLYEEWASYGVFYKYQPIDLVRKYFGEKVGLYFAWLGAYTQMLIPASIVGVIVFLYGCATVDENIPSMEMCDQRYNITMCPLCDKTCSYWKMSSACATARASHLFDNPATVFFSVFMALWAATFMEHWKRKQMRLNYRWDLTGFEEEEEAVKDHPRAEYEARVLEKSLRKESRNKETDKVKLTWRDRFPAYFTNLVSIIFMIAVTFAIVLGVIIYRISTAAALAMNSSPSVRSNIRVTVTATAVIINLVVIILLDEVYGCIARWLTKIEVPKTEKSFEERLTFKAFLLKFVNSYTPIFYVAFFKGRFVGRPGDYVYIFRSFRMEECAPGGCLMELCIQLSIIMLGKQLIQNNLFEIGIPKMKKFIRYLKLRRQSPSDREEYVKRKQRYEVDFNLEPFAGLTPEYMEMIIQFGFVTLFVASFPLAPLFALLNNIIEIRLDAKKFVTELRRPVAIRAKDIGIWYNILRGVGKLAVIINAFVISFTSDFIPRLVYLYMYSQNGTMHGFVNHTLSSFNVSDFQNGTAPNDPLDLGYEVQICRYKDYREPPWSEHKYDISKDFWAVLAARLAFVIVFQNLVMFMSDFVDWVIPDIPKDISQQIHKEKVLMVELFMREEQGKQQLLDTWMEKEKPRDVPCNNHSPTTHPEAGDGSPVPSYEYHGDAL
MT1-MMP act inh – blocks activation of human MT1-MMP; GFP/RFP ratio change, % at 20 µM; 360,000 compounds, 0.061% hits; AID 651647; HT1080 RFP-PRO-GFP cells, GFP/RFP ratio fluorescence, overnight; percent of plate control window, DMSO zero; P50281;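 active = GFP/RFP ratio change of at least 30% with cell ATP level not reduced by more than half and red fluorescence within 50% of control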
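Test system: HT1080 RFP-PRO-GFP cells; Benchmarks: DMSO and RFP-L50D-GFP cell wells; Timing: cells overnight before dosing, compound overnight, 37 °C, 5% CO2; Compound: one 20 µM compound dose with 1% DMSO; Read-out: GFP/RFP fluorescence ratio.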
TMEM16A act – activators or potentiators of mouse TMEM16A chloride channel | Q8BHY3 | HEK293 TMEM16A/YFP-H148Q/I152L, iodide quench fluorescence; active compounds read low | B-score at 10 µM | 340,000 compounds, 0.3% hits | AID 623877;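 active = fluorescence-ratio B-score plate-corrected deviation score at least 3 library SD below zero, with starting fluorescence score within 5 deviations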;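 note: channel opened by trigger with iodide after compound preincubation; score built on the fluorescence ratio of max minus min over baseline; more negative score means more quench and so TMEM16A activation or potentiation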
DAGLB inhibitor – diacylglycerol lipase beta (human) inhibition; Q8NCG7; HEK293T DAGLB membrane lysate, EnzChek fluorogenic substrate; inhibition, % at 5.17 µM; 340,000 compounds, 0.059% hits; AID 504411; in the data active = inhibition above about 34%
A number is an active result. Only some compounds are listed: those with a hit (about 1.3% of all), similar ones and a draw of the others.

For O=C(Nc1ccc(C(=O)O)cc1)/C(=C\c1ccc([N+](=O)[O-])cc1)NC(=O)c1ccco1 the results were MT1-MMP act inh inactive and DAGLB inhibitor inactive.
For CCC1=C(OC(=O)N(CC)CC)N2C(=O)OC(=NCCOC)[C@]2(Cc2ccccc2)[C@H]2C1=CC[C@H]1C(=O)N(CC(=O)OC)C(=O)[C@H]12 the results were ANO1 block 25, MT1-MMP act inh inactive, TMEM16A act inactive and DAGLB inhibitor inactive.
Cn1ncc2cc3c(Nc4ccc(Cl)cc4)cccc3nc21 was read as MT1-MMP act inh inactive.
O=C(C1CCCN(S(=O)(=O)c2cccc3nsnc23)C1)N1CC=C(c2ccccc2)CC1 (stereo not given) was read as ANO1 block inactive, MT1-MMP act inh inactive, TMEM16A act inactive and DAGLB inhibitor inactive.
Screening CC(C)(C)OC(=O)C[C@H]1C/C=C\C[C@H](CC(=O)N(CCO)Cc2ccccc2)C(=O)NCCOC1=O returned MT1-MMP act inh inactive, TMEM16A act inactive and DAGLB inhibitor inactive.
`CC(CC(=O)Nc1ncc([N+](=O)[O-])s1)c1ccccc1` (stereo not given) gave ANO1 block 100, MT1-MMP act inh inactive, TMEM16A act inactive and DAGLB inhibitor inactive.
Screening CCC1=C(OC(=O)N(CC)CC)N2C(=O)OC(=NCCc3c[nH]c4ccccc34)[C@]2(Cc2ccccc2)[C@H]2C1=CC[C@H]1C(=O)N(CC(=O)OC)C(=O)[C@H]12 returned ANO1 block inactive, MT1-MMP act inh inactive, TMEM16A act inactive and DAGLB inhibitor inactive.
Screening COc1ccc(CN(C)C(=O)c2ccc(OCC(=O)Nc3cccc(C(F)(F)F)c3)c(OC)c2)c(OC)c1 returned ANO1 block 100, MT1-MMP act inh inactive, TMEM16A act inactive and DAGLB inhibitor inactive.
CC(C)Oc1ccc(CNC(=O)CC(c2ccccc2)c2cc(Cl)ccc2O)cc1 (stereo not given) was read as ANO1 block 100, MT1-MMP act inh inactive, TMEM16A act inactive and DAGLB inhibitor inactive.
`COc1ccc([C@@H]2C[C@H]3[C@@H](CN2S(=O)(=O)c2ccccc2)C(=O)C[C@@H](c2ccc(C)cc2)N3S(=O)(=O)c2ccc(C)cc2)cc1` gave MT1-MMP act inh inactive and DAGLB inhibitor inactive.
Screening COc1ccccc1-c1nnc2sc(-c3cc4ccccc4o3)nn12 returned ANO1 block 100, MT1-MMP act inh inactive, TMEM16A act inactive and DAGLB inhibitor inactive.
`Cc1ccc(NC(=S)NCc2cccs2)cc1` gave ANO1 block inactive, MT1-MMP act inh inactive, TMEM16A act inactive and DAGLB inhibitor inactive.
For CC(=O)NC(c1ccc(F)c(F)c1)c1nc(-c2ccccc2)cs1 (stereo not given) the results were MT1-MMP act inh inactive.
Screening CCOc1cc2c(cc1O)C(=NOC)CC1C2CCC2(C)C(O)CCC12 (stereo not given) returned MT1-MMP act inh inactive, TMEM16A act -6.6 and DAGLB inhibitor inactive.
COC(=O)[C@]12CCCCC=C1N(CCC1=CCCCC1)C(=O)[C@H](CC(=O)NCC13CC4CC(CC(C4)C1)C3)C2 was read as MT1-MMP act inh inactive.
For COCCNC(=O)COC(=O)c1[nH]c(C)c(C(C)=O)c1C the results were ANO1 block 100, MT1-MMP act inh inactive, TMEM16A act inactive and DAGLB inhibitor inactive.
For O=C(Cc1ccc(Cl)cc1)Nc1ncc([N+](=O)[O-])s1 the results were MT1-MMP act inh inactive, TMEM16A act -42 and DAGLB inhibitor inactive.
COc1ccc(C)cc1N(CC(N)=O)S(=O)(=O)c1ccc(C)cc1 was read as ANO1 block inactive, MT1-MMP act inh inactive, TMEM16A act inactive and DAGLB inhibitor inactive.
O=C(CN1c2cccc3cccc(c23)S1(=O)=O)Nc1ccc(F)c(F)c1F was read as MT1-MMP act inh inactive, TMEM16A act -5.1 and DAGLB inhibitor inactive.
`Cc1cccc(CN2CCN(C(=O)CN(C)C(C)C(=O)Nc3ccc(C(N)=O)cc3)CC2)c1` (stereo not given) gave MT1-MMP act inh inactive, TMEM16A act inactive and DAGLB inhibitor inactive.
For Cc1ccc(-c2nn(-c3ccccc3)cc2/C=N/NC(=O)c2ccc(Br)o2)cc1 the results were ANO1 block 100, MT1-MMP act inh inactive, TMEM16A act inactive and DAGLB inhibitor inactive.
For C=CCSC(=C(C#N)C#N)c1cc2c([nH]1)CCCC2 the results were ANO1 block 100, MT1-MMP act inh inactive, TMEM16A act inactive and DAGLB inhibitor inactive.
Screening O=C(c1ccc2c(c1)CCC2)N1CCN(Cc2ccccc2)CC1 returned MT1-MMP act inh inactive and DAGLB inhibitor inactive.
`Cc1ccc(C(=O)OCC(=O)Nc2cc(S(=O)(=O)N3CCOCC3)ccc2C)cc1` gave ANO1 block inactive, MT1-MMP act inh inactive, TMEM16A act inactive and DAGLB inhibitor inactive.
For CN(C)c1ccc([C@@H]2[C@@H]([N+](=O)[O-])[C@H]3C=Cc4ccccc4N3[C@H]2C(=O)c2ccc(Cl)cc2)cc1 the results were ANO1 block inactive, MT1-MMP act inh inactive, TMEM16A act inactive and DAGLB inhibitor inactive.
For Cc1ccc(C(C#N)c2ccc3c(C(F)(F)F)cc(C(F)(F)F)nc3n2)cc1 (stereo not given) the results were ANO1 block 100, MT1-MMP act inh inactive, TMEM16A act inactive and DAGLB inhibitor inactive.
`Cc1[nH]n(-c2ccccc2)c(=O)c1/C=N/N1CCOCC1` gave ANO1 block inactive, MT1-MMP act inh inactive, TMEM16A act -7.4 and DAGLB inhibitor inactive.
Screening COc1cccc(C(NC(C)=O)c2nc(-c3csc4ccccc34)cs2)c1 (stereo not given) returned MT1-MMP act inh inactive.
Cn1c(O)c(C2=c3ccccc3=NC2=O)[nH]c1=S was read as ANO1 block inactive, MT1-MMP act inh inactive, TMEM16A act inactive and DAGLB inhibitor inactive.
Screening COc1ccc(S(=O)(=O)NCCSC(C)(C)C)c(Cl)c1Cl returned ANO1 block 25, MT1-MMP act inh inactive, TMEM16A act inactive and DAGLB inhibitor inactive.
`COc1ccccc1-n1nnnc1SCC(=O)N(C)C1CCS(=O)(=O)C1` (stereo not given) gave MT1-MMP act inh inactive, TMEM16A act inactive and DAGLB inhibitor inactive.
Screening O=C(NC(NC(=S)Nc1ccc(Cl)cc1Cl)C(Cl)(Cl)Cl)c1cccc([N+](=O)[O-])c1 (stereo not given) returned ANO1 block 100, MT1-MMP act inh inactive, TMEM16A act inactive and DAGLB inhibitor inactive.
O=C(N=C1SC2CS(=O)(=O)CC2N1Cc1ccccc1)C1CC1 (stereo not given) was read as MT1-MMP act inh inactive and DAGLB inhibitor inactive.
For Cc1cccc(OCc2n(CC(=O)OC3CC(C)CCC3C(C)C)c3ccccc3[n+]2C)c1 (stereo not given) the results were ANO1 block 100, MT1-MMP act inh inactive, TMEM16A act -6.2 and DAGLB inhibitor inactive.
Screening O=[N+]([O-])c1ccc(O)c(-c2cc(C(F)(F)F)nc(-c3ccccc3)n2)c1 returned ANO1 block 100, MT1-MMP act inh inactive, TMEM16A act inactive and DAGLB inhibitor inactive.
Nc1nnc2cc(Br)ccc2n1 was read as MT1-MMP act inh inactive and DAGLB inhibitor inactive.
CCC(C(=O)OCC(=O)Nc1cc(Cl)ccc1Cl)c1ccccc1 (stereo not given) was read as ANO1 block 25, MT1-MMP act inh inactive, TMEM16A act inactive and DAGLB inhibitor inactive.
For CN(C)CCNC(=O)c1c(NC(=O)c2ccccc2)sc2c1CCCC2 the results were ANO1 block inactive, MT1-MMP act inh inactive, TMEM16A act inactive and DAGLB inhibitor inactive.

Source: PubChem BioAssay (several laboratories)
